According to ChEMBL document CHEMBL1800061 (J Med Chem, 2010):
Converted amounts (≈) assume the structure as drawn. The source made the active and inactive calls. No cut-off for these calls is given here.

What was measured:
Mus musculus [1] = assay: Inhibition of cyclin-dependent kinase substrate […] phosphorylation at Ser2 in nude BALB/c mouse PBMC at 25 mg/kg, po measured after 6 hrs by immunostaining and flow cytometric analysis; type: functional
How it was run: (§1)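 Seven-week-old female nu/nu-BALB/c nude mice got a single oral gavage (vehicle 28% PEG300/5% dimethylacetamide/10% HPB cyclodextrin in water). Blood was taken by cardiac puncture at 6 h or 24 h, red cells were lysed, and PBMC were fixed and permeabilized. Cells were stained with Rb, Rb pThr821, PolII or PolII pSer2 antibodies plus an Alexa488 secondary, then read by flow cytometry; n=4 (n=3 at 100 mg/kg).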

[2] = target: SRSF protein kinase 1 (Homo sapiens) (UniProt Q96SB4); assay: Inhibition of SRPK1 assessed as residual enzyme activity at 10 uM
Chain of SRSF protein kinase 1 (Homo sapiens) (Q96SB4 whole entry): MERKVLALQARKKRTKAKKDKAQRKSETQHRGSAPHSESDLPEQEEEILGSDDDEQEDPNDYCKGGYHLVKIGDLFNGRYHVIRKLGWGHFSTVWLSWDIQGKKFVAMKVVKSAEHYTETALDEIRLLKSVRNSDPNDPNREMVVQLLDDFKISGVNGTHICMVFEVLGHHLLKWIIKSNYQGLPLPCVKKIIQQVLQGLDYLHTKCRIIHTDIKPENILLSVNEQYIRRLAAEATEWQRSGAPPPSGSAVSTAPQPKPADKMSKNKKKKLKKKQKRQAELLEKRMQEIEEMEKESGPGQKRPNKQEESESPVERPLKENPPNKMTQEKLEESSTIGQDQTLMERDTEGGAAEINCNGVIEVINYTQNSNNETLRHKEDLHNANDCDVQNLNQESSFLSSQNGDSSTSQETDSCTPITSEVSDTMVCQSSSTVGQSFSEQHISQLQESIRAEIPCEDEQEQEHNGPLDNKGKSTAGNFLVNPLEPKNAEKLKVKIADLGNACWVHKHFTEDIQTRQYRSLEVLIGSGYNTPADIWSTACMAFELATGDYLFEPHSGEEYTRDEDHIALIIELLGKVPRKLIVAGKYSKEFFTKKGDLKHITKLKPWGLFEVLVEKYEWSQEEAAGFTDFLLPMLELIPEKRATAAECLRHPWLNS

Mus musculus [3] = assay: Inhibition of cyclin-dependent kinase substrate RB phosphorylation at Thr 821 in nude BALB/c mouse PBMC at 25 mg/kg, po measured after 6 hrs by immunostaining and flow cytometric analysis; type: functional; how it was run: as §1
[4] = target: MAP kinase-activated protein kinase 2 (Homo sapiens) (UniProt P49137); assay: Inhibition of MAPKAPK2 assessed as residual enzyme activity at 10 uM
Chain of MAP kinase-activated protein kinase 2 (Homo sapiens) (P49137 whole entry, looked up): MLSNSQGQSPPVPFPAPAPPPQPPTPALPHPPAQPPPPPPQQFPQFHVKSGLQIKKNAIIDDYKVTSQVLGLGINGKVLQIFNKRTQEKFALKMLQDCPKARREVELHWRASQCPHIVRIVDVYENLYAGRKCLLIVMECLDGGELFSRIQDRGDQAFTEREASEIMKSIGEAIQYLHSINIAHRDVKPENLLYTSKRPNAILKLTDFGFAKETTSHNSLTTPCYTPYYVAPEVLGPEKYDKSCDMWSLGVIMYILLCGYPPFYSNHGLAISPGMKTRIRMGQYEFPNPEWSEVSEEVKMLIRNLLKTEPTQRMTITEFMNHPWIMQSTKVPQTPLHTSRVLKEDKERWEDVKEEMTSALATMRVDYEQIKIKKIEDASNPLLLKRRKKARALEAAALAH

Mus musculus [5] = assay: Inhibition of cyclin-dependent kinase substrate […] phosphorylation at Ser2 in po dosed nude BALB/c mouse PBMC measured after 6 hrs by immunostaining and flow cytometric analysis; type: organism-based; details: in vivo
How it was run: (§2)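 Female nu/nu-BALB/c athymic nude mice (7 weeks old) given a single oral gavage dose in 28% PEG300/5% dimethylacetamide/10% HPB cyclodextrin in water. PBMC were isolated from cardiac blood after red-cell lysis, then fixed, permeabilized and stained with primary antibodies (1:100, 1 h, RT) and an Alexa Fluor 488 secondary (1:200, 1 h). Read-out was flow cytometry; n=4 (n=3 at 100 mg/kg).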

[6] = Elimination half life in mouse at 10 mg/kg, iv; type: ADME, organism-based; design: dose 10 mg/kg, route intravenous; details: in vivo, read-out: beta t1/2
How it was run: (§3)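 Mice given 10 mg/kg by the ip, iv or oral route. Plasma levels were measured at 8 time points, with 3 animals per route for po and iv. Parameters came from a noncompartmental model. AUCINF was extrapolated to infinity, and bioavailability was calculated from AUCINF. The terminal slope used 3 points.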

[7] = target: Mitogen-activated protein kinase 8 (Homo sapiens) (UniProt P45983); assay: Inhibition of JNK1 assessed as residual enzyme activity at 10 uM
[8] = target: Calcium/calmodulin-dependent protein kinase kinase 2 (Homo sapiens, UniProt Q96RR4); assay: Inhibition of CAMKKbeta at 0.1 uM
[9] = target: Serine/threonine-protein kinase pim-3 (Homo sapiens) (UniProt Q86V86); assay: Inhibition of PIM3 assessed as residual enzyme activity at 10 uM
[10] = target: Dual specificity tyrosine-phosphorylation-regulated kinase 3 (Homo sapiens) (UniProt O43781); assay: Inhibition of DYRK3 assessed as residual enzyme activity at 10 uM
Chain of Dual specificity tyrosine-phosphorylation-regulated kinase 3 (Homo sapiens) (O43781 whole entry): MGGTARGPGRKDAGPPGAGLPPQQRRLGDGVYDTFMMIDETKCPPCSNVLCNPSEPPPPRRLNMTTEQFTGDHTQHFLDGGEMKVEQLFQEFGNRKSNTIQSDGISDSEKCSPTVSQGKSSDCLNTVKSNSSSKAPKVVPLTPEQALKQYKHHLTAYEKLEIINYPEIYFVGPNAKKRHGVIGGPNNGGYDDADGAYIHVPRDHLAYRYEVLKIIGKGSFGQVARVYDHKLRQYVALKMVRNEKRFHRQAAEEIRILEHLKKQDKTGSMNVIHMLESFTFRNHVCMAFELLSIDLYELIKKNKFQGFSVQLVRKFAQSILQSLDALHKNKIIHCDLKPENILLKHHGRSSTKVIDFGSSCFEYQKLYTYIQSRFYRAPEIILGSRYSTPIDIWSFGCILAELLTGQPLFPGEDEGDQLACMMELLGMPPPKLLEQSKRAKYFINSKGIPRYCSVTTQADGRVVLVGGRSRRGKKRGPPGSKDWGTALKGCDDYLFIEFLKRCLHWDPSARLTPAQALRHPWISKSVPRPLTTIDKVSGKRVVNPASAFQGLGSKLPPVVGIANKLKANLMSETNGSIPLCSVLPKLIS

MCF7 = assay: Antitumor activity against human MCF7 cells xenografted in ip dosed nude BALB/c mouse assessed as decrease in tumor volume measured after 14 days relative to control on day 1; type: functional, organism-based
How it was run: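 Randomised nude mice bearing MCF-7 tumours were injected intraperitoneally twice daily with 5 or 10 mg/kg (10 or 20 mg/kg/day) for 14 days. The control group received vehicle. Tumour volume was expressed relative to each animal's own day 1 volume.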

[11] = target: Mitogen-activated protein kinase 3 (Homo sapiens, UniProt P27361); assay: Inhibition of ERK1
Chain of Mitogen-activated protein kinase 3 (P27361 whole entry): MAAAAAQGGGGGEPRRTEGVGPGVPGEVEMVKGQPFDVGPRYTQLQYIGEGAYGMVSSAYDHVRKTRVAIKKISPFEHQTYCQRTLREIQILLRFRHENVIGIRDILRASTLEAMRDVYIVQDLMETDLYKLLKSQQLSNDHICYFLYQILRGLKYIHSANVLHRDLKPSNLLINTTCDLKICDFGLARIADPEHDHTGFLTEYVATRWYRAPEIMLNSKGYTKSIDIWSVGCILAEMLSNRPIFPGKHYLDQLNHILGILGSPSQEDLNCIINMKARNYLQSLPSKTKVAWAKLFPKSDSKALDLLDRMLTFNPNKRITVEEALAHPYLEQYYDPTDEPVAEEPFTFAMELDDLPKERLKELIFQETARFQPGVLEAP

[12] = Aqueous solubility of the compound in PBS as pH 7.4; type: physicochemical
[13] = target: Cyclin-dependent kinase 4 (Homo sapiens) (UniProt P11802); assay: Inhibition of CDK4-mediated phosphorylation of RB protein in human HCT116 cells after 4 hrs by immunoblotting analysis; type: cell-based; details: HCT-116
Chain of Cyclin-dependent kinase 4 (Homo sapiens) (P11802 whole entry): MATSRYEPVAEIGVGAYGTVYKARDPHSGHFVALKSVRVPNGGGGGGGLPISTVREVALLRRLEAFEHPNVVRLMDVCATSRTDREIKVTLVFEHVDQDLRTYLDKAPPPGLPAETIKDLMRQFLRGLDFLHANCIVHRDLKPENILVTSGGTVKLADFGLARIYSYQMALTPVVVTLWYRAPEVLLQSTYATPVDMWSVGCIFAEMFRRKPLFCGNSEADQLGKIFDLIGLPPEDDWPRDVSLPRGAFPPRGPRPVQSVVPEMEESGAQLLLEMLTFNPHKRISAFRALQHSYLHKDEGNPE
How it was run: (§4)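 HCT116 colon cancer cells were kept in DMEM with 10% FCS. Cells (8×10^5) were plated, dosed 24 h later, and exposed for 4 or 24 h. Whole-cell lysates were made in RIPA buffer with phosphatase and protease inhibitor cocktails and normalised by BCA protein assay. They were immunoblotted for phospho-sites, total proteins and cyclins.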

[14] = target: Homeodomain-interacting protein kinase 2 (Homo sapiens) (UniProt Q9H2X6); assay: Inhibition of HIPK2 assessed as residual enzyme activity at 10 uM
[15] = target: T1, Mitogen-activated protein kinase 1 (Homo sapiens, UniProt P28482); assay: Inhibition of ERK2 at 0.1 uM
T1 sequence (P28482 whole entry): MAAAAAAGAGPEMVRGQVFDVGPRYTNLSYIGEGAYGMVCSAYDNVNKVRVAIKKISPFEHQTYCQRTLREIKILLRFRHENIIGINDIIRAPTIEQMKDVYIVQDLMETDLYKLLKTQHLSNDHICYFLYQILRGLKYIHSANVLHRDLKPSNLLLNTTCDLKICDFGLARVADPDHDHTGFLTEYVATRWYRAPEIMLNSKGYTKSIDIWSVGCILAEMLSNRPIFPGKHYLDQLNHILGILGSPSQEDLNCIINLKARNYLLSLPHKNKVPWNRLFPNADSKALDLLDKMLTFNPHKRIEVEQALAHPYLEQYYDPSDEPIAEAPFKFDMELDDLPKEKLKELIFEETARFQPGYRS

[16] = target: Mitogen-activated protein kinase 9 (Homo sapiens) (UniProt P45984); assay: Inhibition of JNK2 assessed as residual enzyme activity at 10 uM
Chain of Mitogen-activated protein kinase 9 (Homo sapiens) (P45984 whole entry, looked up): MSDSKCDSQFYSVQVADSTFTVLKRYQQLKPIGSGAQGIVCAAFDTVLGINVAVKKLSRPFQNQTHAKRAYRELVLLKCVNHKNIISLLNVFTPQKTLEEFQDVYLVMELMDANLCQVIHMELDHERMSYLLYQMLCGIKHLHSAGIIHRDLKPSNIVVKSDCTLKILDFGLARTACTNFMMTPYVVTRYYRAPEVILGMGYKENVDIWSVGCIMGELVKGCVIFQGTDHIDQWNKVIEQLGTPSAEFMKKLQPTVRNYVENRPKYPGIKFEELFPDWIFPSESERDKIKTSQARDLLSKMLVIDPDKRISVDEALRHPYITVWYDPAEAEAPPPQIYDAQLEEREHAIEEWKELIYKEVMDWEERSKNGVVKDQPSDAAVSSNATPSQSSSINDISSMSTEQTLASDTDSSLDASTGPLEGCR

[17] = target: Mitogen-activated protein kinase 11 (Homo sapiens) (UniProt Q15759); assay: Inhibition of P38beta MAPK assessed as residual enzyme activity at 10 uM
Chain of Mitogen-activated protein kinase 11 (Homo sapiens) (Q15759 whole entry): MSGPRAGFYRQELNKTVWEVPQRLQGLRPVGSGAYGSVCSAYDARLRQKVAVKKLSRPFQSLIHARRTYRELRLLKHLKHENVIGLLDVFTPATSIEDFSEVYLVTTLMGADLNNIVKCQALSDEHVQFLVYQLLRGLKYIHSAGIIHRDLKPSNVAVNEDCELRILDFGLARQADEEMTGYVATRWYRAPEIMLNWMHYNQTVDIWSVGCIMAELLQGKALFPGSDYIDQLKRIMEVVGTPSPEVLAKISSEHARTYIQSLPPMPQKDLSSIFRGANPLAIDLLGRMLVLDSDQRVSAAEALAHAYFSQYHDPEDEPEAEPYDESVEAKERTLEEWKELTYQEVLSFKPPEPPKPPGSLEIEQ

[18] = target: G2/mitotic-specific cyclin-B1 (Homo sapiens) (UniProt P14635); assay: Inhibition of cyclin B-mediated phosphorylation of RB protein in human HCT116 cells after 4 hrs by immunoblotting analysis; type: cell-based; details: HCT-116; how it was run: as §4
[19] = target: Serine/threonine-protein kinase PAK 6 (Homo sapiens) (UniProt Q9NQU5); assay: Inhibition of PAK6 assessed as residual enzyme activity at 10 uM
Chain of Serine/threonine-protein kinase PAK 6 (Homo sapiens) (Q9NQU5 whole entry, looked up): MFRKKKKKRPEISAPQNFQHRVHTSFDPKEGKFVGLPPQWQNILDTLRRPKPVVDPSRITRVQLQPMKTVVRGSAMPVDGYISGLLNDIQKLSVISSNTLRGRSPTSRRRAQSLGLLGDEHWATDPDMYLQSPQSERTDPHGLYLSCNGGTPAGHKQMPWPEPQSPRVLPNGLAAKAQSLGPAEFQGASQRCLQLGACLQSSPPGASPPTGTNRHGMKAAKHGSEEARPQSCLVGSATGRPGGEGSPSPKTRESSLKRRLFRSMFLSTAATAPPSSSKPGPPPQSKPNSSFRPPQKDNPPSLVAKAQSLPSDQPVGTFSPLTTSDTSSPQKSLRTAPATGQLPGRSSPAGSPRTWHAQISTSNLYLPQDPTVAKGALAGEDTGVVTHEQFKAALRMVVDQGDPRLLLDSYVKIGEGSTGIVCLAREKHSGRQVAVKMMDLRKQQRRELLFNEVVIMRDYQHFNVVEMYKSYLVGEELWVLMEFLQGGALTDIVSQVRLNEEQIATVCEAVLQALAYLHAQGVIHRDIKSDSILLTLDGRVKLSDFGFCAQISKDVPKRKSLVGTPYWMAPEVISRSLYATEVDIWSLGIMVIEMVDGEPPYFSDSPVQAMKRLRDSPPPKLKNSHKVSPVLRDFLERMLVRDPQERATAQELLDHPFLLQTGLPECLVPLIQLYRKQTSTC

[20] = target: T1, Mitogen-activated protein kinase 1; assay: Inhibition of ERK2
[21] = target: Serine/threonine-protein kinase PLK1 (Homo sapiens) (UniProt P53350); assay: Inhibition of okadaic acid-activated PLK1 assessed as residual enzyme activity at 10 uM
Mus musculus [22] = assay: Inhibition of cyclin-dependent kinase substrate […] phosphorylation in nude BALB/c mouse PBMC at 50 mg/kg, po measured after 6 hrs by immunostaining and flow cytometric analysis; type: functional, organism-based; design: dose 50 mg/kg; how it was run: as §2
[23] = target: Cyclin-dependent kinase 1/cyclin B1 (Homo sapiens, UniProt P06493); assay: Inhibition of CDK1/cyclinB1 assessed as amount of ATP released by luciferase activity based PKLight assay; type: protein-complex assay
Mus musculus [24] = assay: Toxicity in nude BALB/c mouse assessed as adverse effect on weight at 5 mg/kg, ip bid for 14 days; type: organism-based; design: dose 5 mg/kg, route intraperitoneal; details: in vivo, 336 h
How it was run: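 Nude mice bearing MCF-7 tumors, randomized, given ip injections twice daily with vehicle or 5 or 10 mg/kg (10 or 20 mg/kg/day) for 14 days. Body weights were followed over the study; n=8–11 per group.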

Mus musculus [25] = assay: AUC (0 to infinity) in mouse at 10 mg/kg, iv; type: ADME, organism-based, Plasma; design: time infinity, dose 10 mg/kg, route intravenous; details: in vivo; how it was run: as §3
SAOS-2 = assay: Antiproliferative activity against human Saos2 cells after 72 hrs by sulforhodamine B assay; type: functional; details: SAOS-2, 72 h
How it was run: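 Cell lines were grown in DMEM with 10% FCS and treated with increasing concentrations for 72 h. Growth was read by sulforhodamine B staining and GI50 was derived. Values are means of at least three replicates with SD.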

[26] = target: Insulin receptor-related protein (Homo sapiens, UniProt P14616); assay: Inhibition of IRR assessed as residual enzyme activity at 10 uM
[27] = target: Cyclin-dependent kinase 1 (Homo sapiens) (UniProt P06493); assay: Inhibition of CDK1-mediated phosphorylation of PP1a at Thr320 in human HCT116 cells after 24 hrs by immunoblotting analysis; type: cell-based; details: HCT-116; how it was run: as §4
Chain of Cyclin-dependent kinase 1 (Homo sapiens) (P06493 whole entry, looked up): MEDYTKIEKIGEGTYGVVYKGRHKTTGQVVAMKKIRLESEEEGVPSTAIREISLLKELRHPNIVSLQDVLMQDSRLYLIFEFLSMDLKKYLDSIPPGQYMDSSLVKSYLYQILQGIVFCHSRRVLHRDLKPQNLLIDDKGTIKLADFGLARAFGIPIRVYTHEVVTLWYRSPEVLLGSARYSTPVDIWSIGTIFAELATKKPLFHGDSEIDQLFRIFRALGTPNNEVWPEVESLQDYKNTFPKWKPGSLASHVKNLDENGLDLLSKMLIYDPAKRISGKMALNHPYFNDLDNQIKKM

`CC(C)c1cnn2c(NCc3ccccc3)cc(N[C@@H](CO)[C@H](O)CO)nc12` gave an inhibition in vivo at 25 mg/kg (Mus musculus [1]) of 25%, an Activity [2] of 62% and an inhibition in vivo at 25 mg/kg (Mus musculus [3]) of 60%. The Activity [4] was 111%, the “inhibition (INH)” value (Mus musculus [5]) was “Dose-dependent effect” and the half-life [6] was 3.5 h. The Activity [7] was 93%, the inhibition [8] was less than 50% and the Activity [9] was 101%. For the same molecule, the Activity [10] was 88%, the inhibition (MCF7) was “Dose-dependent effect” and the IC50 [11] was 3730 nM. For the same molecule, the solubility [12] was 54 µM (≈ 20.8 µg/mL), the inhibition [13] was “inactive” and the Activity [14] was 73%. It also gave an inhibition [15] of less than 50%, an Activity [16] of 94% and an Activity [17] of 94%. For the same molecule, the inhibition [18] was “inactive”, the Activity [19] was 85% and the IC50 [20] was 3110 nM. For the same molecule, the Activity [21] was 97%, the inhibition (Mus musculus [22]) was “inactive” and the IC50 [23] was 33 nM. The Activity (Mus musculus [24]) was “Non-toxic”, the AUC (Mus musculus [25]) was 36400 ng·h/mL and the GI50 (SAOS-2) was 250 nM. For the same molecule, the Activity [26] was 32% and the inhibition [27] was “Active”.
